Compound activity from PubChem BioAssay.
PLC-gamma1 inh = PLC-gamma1 enzyme inhibitors, primary screen, biochemical, fluorescence, purified enzyme | 1-phosphatidylinositol 4,5-bisphosphate phosphodiesterase gamma-1 (Homo sapiens), P19174 | fluorogenic substrate | inhibition, % at 12.2 µM | hit rate 0.84% among 370,000 | AID 720700, 2013
Tn6 DDE FP = inhibitors of Tn6 peptide binding to fibrin DD(E), primary screen, biochemical, fluorescence polarization, human fibrin, Tn6 probe; Fibrin DD(E) TRITC-Tn6 fluorescence polarization displacement; inhibition, % at 8.3 µM; hit rate 0.21% among 370,000;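 active = inhibition above a per-campaign cutoff: mean of compounds within control limits plus 3 SD, cut at about 15% in these data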;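 note: 0% = median of all compound wells on the plate and 100% = blocking peptide control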
Target sequence (P02675 whole entry, looked up): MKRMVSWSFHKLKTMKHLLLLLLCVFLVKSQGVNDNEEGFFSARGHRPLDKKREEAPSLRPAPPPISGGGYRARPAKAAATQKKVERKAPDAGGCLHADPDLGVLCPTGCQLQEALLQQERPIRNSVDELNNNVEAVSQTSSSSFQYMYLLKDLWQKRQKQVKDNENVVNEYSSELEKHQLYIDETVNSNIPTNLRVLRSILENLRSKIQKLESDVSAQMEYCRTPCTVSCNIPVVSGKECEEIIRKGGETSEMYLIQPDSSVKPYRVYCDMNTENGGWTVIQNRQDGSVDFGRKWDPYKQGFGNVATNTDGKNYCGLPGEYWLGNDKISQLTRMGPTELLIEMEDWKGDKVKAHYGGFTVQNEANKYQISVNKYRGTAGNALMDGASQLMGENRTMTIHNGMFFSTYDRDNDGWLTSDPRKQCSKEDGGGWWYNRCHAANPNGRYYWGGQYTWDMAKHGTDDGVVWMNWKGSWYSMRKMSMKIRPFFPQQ
DNA FID counter = compounds displacing fluorescent DNA intercalator, primary screen, artefact control for HCV NS3 helicase inhibitor project, biochemical, FID fluorescence; DNA fluorescent intercalator displacement; inhibition, % at 7.9 µM; hit rate 0.17% among 290,000; in the data active = inhibition above about 37%;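 note: 0% = vehicle and 100% = reference compound; higher means more ethidium bromide displaced from hairpin DNA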
Tn7 DDE FP = inhibitors of Tn7 peptide binding to fibrin DD(E), primary screen, biochemical, fluorescence polarization, human fibrin, Tn7 probe; Fibrinogen beta chain (Homo sapiens), P02675; FP displacement of FITC-Tn7 peptide from fibrin DD(E); 0% = median of compound wells per plate; inhibition, % at 8.3 µM; hit rate 0.13% among 370,000; AID 720508, 2013;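 active = inhibition above the mean of compounds falling within the control limits plus 3 SD of them, cut at about 14% in these data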;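 note: 0% = plate median of compound wells and 100% = 10 µM Aha-Tn7 peptide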
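system = human fibrin DD(E) protein | quantity = DD(E) 2 µM final | medium = Tris/NaCl/CaCl2 buffer, pH 7.8 | also added = labelled Tn7 tracer, 0.1 µM | compound dosing = single point at 8.3 µM | timing = compound with protein 10 min, then 3 h after probe, room temperature | signal = FP measurement | benchmarks = Aha-Tn7 high control | repeats = one replicate per compound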
PLCb3 inh = human PLC-beta3 inhibitors, primary screen, biochemical, fluorescence. 1-phosphatidylinositol 4,5-bisphosphate phosphodiesterase beta-3 (Homo sapiens), Q01970. Purified PLC-beta3, fluorogenic substrate. hit rate 0.18% among 370,000. inhibition, % at 12.2 µM; in the data active = inhibition above about 11%;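 note: 0% = median of compound wells on plate and 100% = full blocker control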
PLCg1 ctr = PLC-gamma1 enzyme inhibitors, counter-screen for PLC-beta3 inhibitor project, biochemical, fluorescence. shares compounds with PLC-gamma1 inh. purified PLC-gamma1, fluorogenic substrate. inhibition, % at 12.3 µM. hit rate 3.1% among 3,300. AID 743258, 2014
PLCbeta3 conf = PLC-beta3 inhibitor confirmation, biochemical, fluorescence, purified enzyme. shares compounds with PLC-gamma1 inh. hit rate 1% among 3,300. fluorogenic substrate fluorescence. inhibition, % at 12.3 µM. AID 743261, 2014; in the data active = inhibition above about 11%
An asterisk follows results filed as active; x = no result shown. Only some compounds are listed: those with a hit (about 1.4% of all), similar ones and a draw of the others. Cut-off read from the data, not from the text of the source, unless noted: active = inhibition above about 9.5%; inactive = the rest.

SMILES | PLC-gamma1 inh | Tn6 DDE FP | DNA FID counter | Tn7 DDE FP | PLCb3 inh | PLCg1 ctr | PLCbeta3 conf
COC(=O)c1cc(C)nc2c1C(=O)C(=O)C=C2N1CCOCC1 | 14* | 7 | 0 | -5 | -2 | 49* | 11*
CC(=O)Nc1ccc(C(=O)OCCCOC(=O)c2ccc(NC(C)=O)cc2)cc1 | 3 | -4 | -9 | -10 | -3 | x | x
COc1ccc(OC)c(NC(=O)COc2ccc(Br)cc2)c1 | -2 | 5 | -14 | -1 | -2 | x | x
CC1(C(=O)NCc2cccc(C(F)(F)F)c2)CCN1Cc1cc2ccccc2o1 (configuration not stated) | 1 | 0 | x | -2 | -8 | x | x
C/C(=C1\SC(N2CCOCC2)=NC1=O)c1ccc(C)cc1 | 10* | -1 | -16 | -3 | 6 | -3 | 5
Cc1ccc([N+](=O)[O-])cc1CN1CCN(c2ncc(Cc3ccccc3)cn2)CC1 | 3 | -3 | x | -1 | 14* | -2 | -3
COc1ccc(/C=N/NC(=S)Nc2ccccc2)cc1COc1ccc(F)cc1 | 11* | -5 | -5 | -8 | 16* | -11 | -10
CC(C)CN(CC(C)C)S(=O)(=O)N1CCC(C(=O)N2CCc3ccccc3C2)CC1 | 5 | 0 | -3 | -7 | 4 | x | x
CCC(C)[C@H]1CNCCN1CCc1cc(C(F)(F)F)cc(C(F)(F)F)c1 (some centres not stated) | 11* | 1 | x | -5 | 7 | -11 | -4
CNCCCN1c2ccccc2CCc2ccccc21 | 10* | 3 | 11 | -3 | 3 | 5 | 0
CC(=O)C1C(c2ccc(C)cc2)c2c(n[nH]c2C)CC1(C)O (configuration not stated) | 4 | 2 | -11 | -3 | 4 | x | x
O=c1[nH]c(Nc2nc3ccccc3o2)nc2c1CCCC2 | 0 | -4 | 0 | 4 | 4 | x | x
CC1(C)CC(=O)C=C(c2ccc(Oc3ccccc3)cc2)C1 | 10* | -7 | x | 0 | 1 | -2 | -2
Cc1noc(C)c1COC(=O)c1ccc2ccccc2n1 | 4 | 6 | -3 | 0 | 1 | x | x
S=C(NCCN1CCCCC1)Nc1ccccc1 | 10* | -5 | 6 | -4 | 3 | -7 | -3
Cc1nn(C(=O)N2CCOCC2)c(C)c1CN1C(=O)c2ccccc2C1=O | -1 | 13 | -6 | 8 | -3 | x | x
C[C@@H]1ON(C)[C@H]2C[C@H]3c4cc(-c5cccc(Cl)c5)ccc4CCN3C[C@@H]12 | -6 | -2 | x | 2 | -11 | x | x
CC(=O)N(C)c1ccc(N=Nc2ccc3ncccc3c2)cc1 | 12* | 0 | x | -2 | 10 | 6 | 6
O=C1/C(=C/C=C/c2ccco2)SC(=S)N1c1ccc(O)cc1 | 22* | -6 | -8 | -12 | -8 | -9 | -23
CC(C)(C)n1nnnc1C(c1ccc2ncccc2c1)N1CCC(O)CC1 (configuration not stated) | 5 | 1 | -6 | -2 | -2 | x | x
COC(=O)c1c(C)[nH]c(C(C)=O)c1C | 11* | 2 | 8 | -2 | 0 | 7 | 4
COc1cccc(N2CN(C3CCCCC3)CNC2=S)c1 | 2 | 3 | -1 | 3 | 1 | x | x
Cc1ccc(S(=O)(=O)N2CCN(c3ncccn3)CC2)c(C)c1 | -1 | -3 | -25 | 3 | -11 | x | x
COc1ccc(OCC(=O)NS(=O)(=O)c2ccc(Cl)cc2)cc1 | -3 | 8 | -14 | 1 | -6 | x | x
O=C(c1ccc(Br)cc1)c1cc([N+](=O)[O-])ccc1N1CCCCC1 | 14* | -1 | 9 | 8 | 0 | -5 | -8
SMILES | PLC-gamma1 inh | Tn6 DDE FP | DNA FID counter | Tn7 DDE FP | PLCb3 inh | PLCg1 ctr | PLCbeta3 conf
CC1(C)CC(=O)C=C(c2ccc(OC(F)(F)F)cc2)C1 | -4 | 0 | x | -2 | 2 | x | x
Cc1nn(CC(=O)N2CCCC2)c(=O)c2nn(-c3ccccc3)c(C)c12 | 3 | 9 | -8 | 0 | 12* | -4 | 1
CN1CC=C(c2ccccc2)N(c2ccccc2)C1=O | 4 | -6 | x | 10 | 12* | -7 | -2
COc1ccc(-c2nnc(SC(C)C(=O)Nc3nccs3)n2Cc2ccccc2)cc1OC (configuration not stated) | 9.8* | 0 | -41 | 2 | 2 | -5 | -3
CCOc1ccccc1NC(=O)Nc1ccon1 | -3 | 0 | -3 | 11 | -9 | x | x
Cc1ccc(CNS(=O)(=O)c2ccc([N+](=O)[O-])cc2)cc1 | 12* | 1 | 1 | 1 | -3 | 4 | 3
CNC(=O)COc1coc(CN2CCN(c3ccccc3)CC2)cc1=O | 1 | -7 | -7 | -2 | -7 | x | x
Cc1ccc2c(CN3CC(C)CC(C)C3)cc(=O)oc2c1C (configuration not stated) | 11* | -3 | -17 | 1 | 5 | -8 | -7
COc1ccc(Nc2nnc(SC(C(=O)Nc3cc(C)ccc3C)c3ccccc3)s2)cc1 (configuration not stated) | 5 | -3 | -6 | 0 | 3 | x | x
O=C(COC(=O)c1ccc(N2CCOCC2)c([N+](=O)[O-])c1)Nc1ccc2c(c1)OCO2 | 1 | -7 | -2 | -9 | 2 | x | x
COc1ccc(S(=O)(=O)N2CCc3ccccc3C2)cc1OC | 13* | -3 | -15 | -4 | 5 | -4 | -4
COC(=O)[C@]12C[C@H](CC(=O)N3CCCC3)C(=O)N(CCC3=CCCCC3)C1=C[C@H](C1CCCC1)O[C@@H]2C | 11* | -9 | x | 1 | 1 | -3 | 0
O=C(CN1C(=O)/C(=C/c2ccco2)SC1=S)Nc1ccc(O)c(C(=O)O)c1 | 46* | -8 | 9 | -2 | -26 | 36* | -17
COc1ccc(S(=O)(=O)N2c3ccc(F)cc3CCC2C)cc1 (configuration not stated) | 1 | 4 | x | 1 | -3 | x | x
COc1ccc(N2C(=S)N=C(Nc3ccccc3)C23CCCCC3)cc1 | 15* | 0 | -4 | 3 | -3 | 0 | 4
